Experimental data gathered from unrelated publications.
Protocols differ between the studies behind these lines.
Cell line: SW480
Observed: cell growth or viability

Structure (SMILES)	test	setting	endpoint	value
CC[C@H](C)C(=O)O[C@H]1C[C@@H](C)C=C2C=C[C@H](C)[C@H](CC[C@@H]3C[C@@H](O)CC(=O)O3)[C@H]21	SRB	72 h	IC50	8.85 µg/mL
C=CCNC1=C2C[C@@H](C)C[C@H](OC)[C@H](O)[C@@H](C)/C=C(\C)[C@H](OC(N)=O)[C@@H](OC)/C=C\C=C(/C)C(=O)NC(=CC1=O)C2=O	MTT	–	IC50	657 nM
CC(C)C[C@H](NC(=O)[C@H](Cc1ccccc1)NC(=O)c1cnccn1)B(O)O	ATP luminescence	–	IC50	8.6 nM
COc1cc([C@@H]2c3cc4c(cc3[C@@H](O[C@@H]3O[C@@H]5CO[C@@H](C)O[C@H]5[C@H](O)[C@H]3O)[C@H]3COC(=O)[C@H]23)OCO4)cc(OC)c1O	MTT	48 h	IC50	17100 nM
COc1cc(Nc2nccc(-c3cnn4nc(OC)ccc34)n2)cc(C(F)(F)F)c1	ATP luminescence	–	IC50	720 nM
O=C(O)C[C@H](O)C[C@H](O)/C=C/c1c(C2CC2)nc2ccccc2c1-c1ccc(F)cc1	SRB	72 h	IC50	32.3 µg/mL
COC1=C2C[C@@H](C)C[C@H](OC)[C@H](O)[C@@H](C)/C=C(\C)[C@H](OC(N)=O)[C@@H](OC)/C=C\C=C(/C)C(=O)NC(=CC1=O)C2=O	MTT	–	IC50	308 nM
Cc1cc2c(cc1N1C(=O)c3cccc4c(CCCO)ccc(c34)C1=O)n(C)c(=O)n2C (racemic)	resazurin	–	GI50	> 10000 nM
